MT stabilizer: stabilizes microtubules in HeLa cells; HeLa tubulin immunostaining HCS, 24 h; share of cells brighter than vehicle mean+2SD; % tubulin-high responders, % at 10 µM; 0.83% of 200,000 active; AID 2205;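 active = plate Z-score above 3 for both tubulin-high and condensed-nucleus cell shares, with cell loss under 80%, at 10 µM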;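 note: anti alpha tubulin signal scored within the nucleus-defined area of each cell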
b-catenin transl: beta-catenin nuclear translocation modulation. HeLa beta-catenin nuclear translocation, immunofluorescence imaging. nuclear translocation activity, % at 5 µM. 0.3% of 190,000 active. AID 1665;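 active = nuclear translocation activity above 50% at 5 µM, with a well cell count of 50 or more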;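 note: per-cell ratio of nuclear to cytoplasmic median beta-catenin stain intensity; plate controls were DMSO negative control for no effect and GSK-3 inhibitor IX positive control for full effect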
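assay system = human HeLa cells, endogenous beta-catenin | times = compound treatment 24 h, 37°C, 5% CO2 | detection = Anti-beta-catenin immunofluorescence on PFA-fixed, Triton-permeabilized cells, DAPI nuclei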
ROMK mod: modulates human ROMK potassium channel activity; P48048; Tet-inducible ROMK, thallium flux fluorescence; actives lie on both sides; B-score at 10 µM; 2% of 130,000 active; AID 1918;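 active = signal ratio slope over the read window, or its plate-corrected B-score, at least 3 SD from the plate mean, either direction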;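 note: B-score of the F/F0 ratio slope over 7 to 12 s after thallium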
Target sequence (P48048 whole entry, looked up): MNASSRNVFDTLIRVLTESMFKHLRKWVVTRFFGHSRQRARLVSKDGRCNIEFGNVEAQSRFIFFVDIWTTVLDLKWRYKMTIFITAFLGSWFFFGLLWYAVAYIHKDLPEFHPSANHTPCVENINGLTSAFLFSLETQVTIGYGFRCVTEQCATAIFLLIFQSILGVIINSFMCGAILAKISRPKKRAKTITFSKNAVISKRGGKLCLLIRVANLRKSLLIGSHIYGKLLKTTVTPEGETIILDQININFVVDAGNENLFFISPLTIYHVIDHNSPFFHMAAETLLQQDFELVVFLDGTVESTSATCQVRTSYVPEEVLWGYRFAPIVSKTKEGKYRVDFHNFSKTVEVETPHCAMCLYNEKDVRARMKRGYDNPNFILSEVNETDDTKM
Starred values were filed as active, the others as inactive; nt = no result given. In the library only some 1.9% were active in any assay of this set; here they are far more common.

SMILES | MT stabilizer | b-catenin transl | ROMK mod
N#C/C(=C(/O)c1ccco1)c1nc2ccccc2s1 | 2.4 | -1.6 | nt
CCCOc1c(OC)cccc1C1CC(=O)Nc2cc3c(cc21)OCCO3 (centres undefined) | 50.7* | nt | 0.912
Cc1cccc(Nc2nc(-c3ccncc3)cs2)c1 | 4.1 | -2.0 | -0.669
Cc1ccc(S(=O)(=O)N(C)c2ccc3sc(C)nc3c2)cc1 | 18.1* | -2.2 | 0.798
Cn1c(=O)[nH]c(=O)c2c1nc(N1CCCC1)n2CCCSc1nc2ccccc2o1 | 2.3 | nt | -1.39
COc1cccc(C2CC(=O)Nc3cc4c(cc32)OCCO4)c1OC(C)C (centres undefined) | 5.3 | 0.4 | nt
CCc1cc2c(=O)n(CCC(C)C)c(=S)[nH]c2s1 | 2.4 | -0.8 | 9.73*
Cc1ccc2[nH]c3c(c2c1)CN(C(=O)CN1CCN(c2cccc(C)c2C)CC1)CC3 | 2.5 | nt | nt
O=C(NCC1OCCc2ccccc21)c1cc(COc2c(F)cccc2F)on1 (centres undefined) | 3.3 | 0.5 | -0.849
COc1cccc(NC(=O)COC(=O)c2nc(Cl)ccc2Cl)c1 | 2.2 | -1.4 | 0.37
CCOc1ccc(-c2nc(N)ncc2Oc2cccc(OC)c2)c(O)c1 | 8.2* | nt | 1.07
CCOC(=O)C1CCCN(C(=O)c2sc3nc(C)nc(N(CC)CC)c3c2C)C1 (centres undefined) | 2.5 | -6.3 | nt
COc1cc(C(=O)Nc2ccc(N3CCOCC3)cc2)ccc1OCc1c(C)noc1C | 4.0 | -1.3 | nt
CCc1ccc(CCC(=O)Nc2ncc(Cc3ccccc3Cl)s2)o1 | 11.9* | 150.0* | nt
O=C(COC(=O)c1ccccc1C(=O)c1ccc(Cl)cc1)NCC1CCCO1 (centres undefined) | 4.2 | -1.0 | -0.266
O=C(/C=C/c1cccc([N+](=O)[O-])c1)Nc1ccc(Cl)cn1 | 10.1* | 2.8 | -0.494
Cn1c(/C(C#N)=C/c2ccncc2)nc2ccccc21 | 1.5 | -0.6 | -3.64*
COc1ccc(CNC(=O)C2CC(=O)N(c3ccc(OCC(=O)N4C(C)CCCC4C)cc3)C2)cc1 (centres undefined) | 3.5 | -0.9 | 1.01
CC1=C(C)/C(=N\OS(=O)(=O)c2ccccc2)C=CC1=O | 1.1 | -6.5 | -4.31*
COc1cc(/C=C2\SC(=Nc3ccc(O)cc3)NC2=O)cc(OC)c1O | 3.2 | 2.4 | -0.25
COc1cccc(-c2cc(C(=O)Nc3cc(OC)c(OC)c(OC)c3)no2)c1 | 49.5* | nt | nt
O=C1c2c([N+](=O)[O-])cc([N+](=O)[O-])cc2S(=O)N1Cc1ccccc1 (centres undefined) | 1.3 | -1.9 | 0.0282
Cc1cccc(N2CCN(C(=O)c3ccc(CS(=O)(=O)c4ccccc4C)o3)CC2C)c1 (centres undefined) | 18.6* | 109.1* | 1.33
O=P(CCCCCCCCCP(=O)(c1ccccc1)c1ccccc1)(c1ccccc1)c1ccccc1 | 4.8 | 0.8 | -4.69*
Cc1cc(/C=C2\SC(=S)NC2=O)c(C)n1-c1ccccc1 | nt | -3.9 | nt
SMILES | MT stabilizer | b-catenin transl | ROMK mod
Cc1occc1-c1nnc(SCC(=O)Nc2ccccc2)n1C(C)c1ccccc1 (centres undefined) | 3.7 | -4.4 | -0.204
COc1cc2c(cc1OC)C(c1cccs1)N(C(=O)c1cccnc1)CC2 (centres undefined) | 16.7* | 52.6* | 1.51
C[C@H](NC(=O)c1ccccc1Cl)C(=O)NCc1cccs1 | 1.6 | -0.9 | -0.0239
Cc1ccc2c(c1)C=CC(C)N2C(=O)c1ccccc1 (centres undefined) | 5.1 | -1.7 | nt
COc1cc(C2C(C#N)=C(C)NC3=C2C(=O)c2ccccc23)cc(OC)c1OC (centres undefined) | 16.5* | 5.0 | 3.22*
CCNc1nc2cccnc2s1 | nt | 1.6 | -0.378
COc1ccc(OC)c2[nH]c(=O)c(CCNC(=O)CC(C)C)cc12 | 1.8 | -0.6 | nt
Cc1nc2ccc([N+](=O)[O-])cc2[nH]1 | 2.2 | 0.6 | -0.0263
C=CCOc1c(OC)cc(Cl)cc1C1NC(=O)NC(C)=C1C(C)=O (centres undefined) | 2.3 | -3.8 | -0.832
CCCC(=O)Nc1sc2c(c1C(=O)OC)C(C(=O)OC)CC2 (centres undefined) | 4.1 | 0.0 | nt
NS(=O)(=O)c1ccc(CCNC(=O)C2CCN(S(=O)(=O)c3ccc(Br)s3)CC2)cc1 | 3.4 | 0.4 | 0.315
O=c1oc2ccccc2cc1-c1nnc(NCc2ccco2)s1 | 20.1* | nt | nt
CCOc1ccc(N(CC(=O)Nc2ccc(C)c(C)c2)S(=O)(=O)c2c(C)noc2C)cc1 | 2.5 | 7.0 | nt
O=C1NC(=S)S/C1=C\c1ccc(SCc2ccccc2)o1 | 3.5 | -2.9 | 1.19
O=C(NCCCN1CCOCC1)c1cccc(S(=O)(=O)N2CCc3ccccc3C2)c1 | 63.0* | -2.0 | 0.042
Cc1nc2ccccn2c1-c1csc(Nc2cccc(O)c2)n1 | 15.9 | 75.4* | 1.55
COc1ccc(C(=O)c2ccc(OC)cc2OC)cc1 | nt | 55.7* | -0.274
O=C(CCS(=O)(=O)c1cc(Br)cc2c1N(C(=O)C1CC1)CC2)N1CCN(c2ccccn2)CC1 | 4.3 | -3.0 | -0.0636
CC1(C)SC[C@H](C(=O)Nc2cccc(Cl)c2)N1C=O | nt | 0.4 | nt
CC1CCc2c(sc(Nc3nc4c(F)cccc4s3)c2C(N)=O)C1 (centres undefined) | 6.2 | 8.0 | nt
N#Cc1c(NC(=O)C2CC(c3ccccc3O)=NO2)sc2c1CCC2 (centres undefined) | 1.7 | -3.1 | nt
Cc1cccc(/C=N/NC(=O)c2cc3c(s2)-c2ccccc2CC3)c1 | 34.2* | -0.3 | nt
CCOC(=O)N1CCC(NC(=O)Cn2nc(Cc3ccncc3)c3ccccc3c2=O)CC1 | 2.4 | nt | nt
Cn1c(=O)c(C(=O)CN2CC(=O)Nc3ccccc32)c(N)n(Cc2ccccc2)c1=O | 4.2 | -5.3 | 0.263
Cc1oc(S(=O)(=O)N2CCCCC2)cc1NC(=O)Nc1ccc(F)cc1 | nt | 0.2 | -1.18
SMILES | MT stabilizer | b-catenin transl | ROMK mod
Nc1nn(-c2ccccc2)c(N)c1N=Nc1ccccc1F | 25.7* | 1.2 | nt
CCOC(=O)C1=NN(C(C)=O)C2(CC(=O)N(c3ccc(C)c(C)c3)C2=O)C1 (centres undefined) | 2.1 | -0.4 | nt
CCS(=O)(=O)N1CCN(c2cc3c(cc2[N+](=O)[O-])n(C)c(=O)n3C)CC1 | 4.1 | -0.1 | -0.184
O=C(c1ccccc1)N1CCCC(C(=O)N2CCN(c3ccccc3)CC2)C1 (centres undefined) | nt | -0.9 | -0.0473
CC(C)n1cc(NC(=O)c2cc(-c3ccccc3)on2)cn1 | 28.3* | nt | 5.83*
Cc1ccc(C2=NN(C(=O)CCC(=O)O)C(c3cccs3)C2)cc1 (centres undefined) | nt | -1.3 | -0.0387
CCCCN(CC)CCCNC(=O)CN1C(=O)CSc2ccc(S(=O)(=O)N3CCOCC3)cc21 | 2.5 | -1.1 | 0.15
Cc1c(-c2nc(N)nc(Nc3ccccc3)n2)oc2ccccc12 | 24.7* | -1.2 | nt
O=C(O)Cc1csc(-c2ccccc2)n1 | 6.0 | 3.3 | 0.194
Cc1nc2c(C)cccc2cc1C(=O)N/N=C/c1ccc(C(=O)O)cc1 | 4.5 | -0.8 | 0.089
C=CCn1c(C)cc(C(=O)COC(=O)/C=C/c2cccc(OC)c2)c1C | 2.3 | -2.8 | 0.593
O=C1CC(c2cc(F)ccc2F)c2cc3c(cc2N1)CCC3 (centres undefined) | 14.4* | -1.0 | 2.41
CCOc1ccccc1N1C(=O)CC(Sc2n[nH]c(-c3ccccc3)n2)C1=O (centres undefined) | 1.3 | -4.2 | -0.905
COCc1[nH]nc2c1C(c1ccsc1)C(C#N)=C(N)O2 (centres undefined) | 2.3 | -6.8 | -1.37
COc1cc(C2C(C(=O)/C=C/c3ccccc3)=C(O)C(=O)N2c2ccccn2)ccc1O (centres undefined) | 1.4 | -0.2 | -0.141
COCc1[nH]nc2c1C(c1sccc1C)C(C#N)=C(N)O2 (centres undefined) | 4.9 | -0.7 | -3.49*
N#Cc1nc(Cc2ccccc2)oc1NCc1ccccc1 | 1.7 | 0.9 | -1.48
CCCCCCCC(=O)NC1=NC(=O)C(C)(C)S1 | nt | -0.5 | 0.47
CCOC(=O)c1c(NC(=S)NCC2CCCO2)sc(C)c1C (centres undefined) | 3.1 | 0.1 | 3.47*
CC(C)Cn1c(CN(C)Cc2ccccc2)nc2c1c(=O)n(C)c(=O)n2C | 2.0 | -0.3 | nt

Screening data as filed in PubChem.
